In general, pKi refers to the Ki on a negative log10 scale, so that one unit is a factor of ten. One may read the pIC50 as the IC50 on a negative log10 scale, so that one unit is a factor of ten.

Experiment [1] has as its system tsA201. Description: Displacement of [3H]methyllycaconitine from chimeric alpha-7nAChR W55A/Y195A mutant /5HT3A receptor in tsA201 cells. The class given is cell-based. To be noted: Homo sapiens. Summed up: (§1)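 tsA-201 cells transiently transfected with 4 µg WT or mutant α7/5-HT3A chimera and assayed 2 days later. Membranes washed twice at 50000g in 50 mM Tris-HCl pH 7.2. Incubated with 0.5 nM [3H]MLA and compound for 2.5 h at room temperature with shaking; nonspecific binding with 5 mM (S)-nicotine. PEI-soaked GF/C filtration, scintillation counting. Ki derived; duplicate, 3–7 experiments.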

Experiment [2] can be described thus: Antagonist activity at human alpha7 nAChR W149Y mutant co-expressed with human Ric3 in tsA201 cells by FMP assay. The class given is functional, cell-based.
For experiment [3], the target named is Neuronal acetylcholine receptor; alpha4/beta4 (Rattus norvegicus, UniProt P09483+P12392). The experiment can be described thus: Displacement of [3H]epibatidine from recombinant rat alpha-4-beta-4 nAChr in HEK293 cell line. The class given is cell-based. For orientation: Loss of bound radioactivity is the signal in a displacement assay; it reports binding, not function.
Neuronal acetylcholine receptor; alpha4/beta4, sequence (P09483 whole entry): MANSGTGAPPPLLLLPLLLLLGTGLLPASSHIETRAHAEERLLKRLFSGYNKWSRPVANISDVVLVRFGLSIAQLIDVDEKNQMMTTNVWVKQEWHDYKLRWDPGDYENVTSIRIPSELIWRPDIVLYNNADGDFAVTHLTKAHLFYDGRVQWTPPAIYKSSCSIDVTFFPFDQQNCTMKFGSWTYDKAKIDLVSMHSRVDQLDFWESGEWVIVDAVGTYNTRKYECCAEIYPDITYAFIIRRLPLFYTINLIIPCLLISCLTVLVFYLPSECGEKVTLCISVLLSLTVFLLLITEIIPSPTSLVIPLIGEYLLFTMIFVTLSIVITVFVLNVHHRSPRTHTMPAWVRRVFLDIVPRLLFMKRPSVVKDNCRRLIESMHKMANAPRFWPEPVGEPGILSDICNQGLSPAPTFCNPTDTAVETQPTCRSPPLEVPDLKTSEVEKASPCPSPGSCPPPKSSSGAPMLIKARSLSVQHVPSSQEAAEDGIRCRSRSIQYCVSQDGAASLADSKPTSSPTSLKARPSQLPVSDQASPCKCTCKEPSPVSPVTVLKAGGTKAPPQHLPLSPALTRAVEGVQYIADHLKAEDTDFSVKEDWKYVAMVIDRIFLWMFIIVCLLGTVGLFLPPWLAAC
Neuronal acetylcholine receptor; alpha4/beta4, sequence (P12392 whole entry): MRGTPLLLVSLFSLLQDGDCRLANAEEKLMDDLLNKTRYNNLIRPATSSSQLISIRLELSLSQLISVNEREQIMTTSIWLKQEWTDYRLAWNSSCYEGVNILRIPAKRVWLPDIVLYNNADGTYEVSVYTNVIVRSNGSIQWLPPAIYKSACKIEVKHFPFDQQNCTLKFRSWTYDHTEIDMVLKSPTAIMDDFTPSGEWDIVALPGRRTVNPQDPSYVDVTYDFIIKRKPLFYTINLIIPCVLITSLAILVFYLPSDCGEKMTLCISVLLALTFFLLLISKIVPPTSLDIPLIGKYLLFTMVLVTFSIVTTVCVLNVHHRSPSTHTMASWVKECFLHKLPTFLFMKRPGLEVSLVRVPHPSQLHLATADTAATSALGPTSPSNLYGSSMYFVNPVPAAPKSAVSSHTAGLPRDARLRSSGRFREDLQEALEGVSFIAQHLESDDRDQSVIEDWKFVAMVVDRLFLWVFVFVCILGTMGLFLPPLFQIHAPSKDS

Experiment [4] has as its target Neuronal acetylcholine receptor subunit alpha-7 (Homo sapiens, UniProt P36544). The experiment can be described thus: Displacement of [3H]methyllycaconitine from human alpha-7 in tsA201 cells coexpressed with 5HT3A receptor. The format is cell-based.
In experiment [5] the target is Neuronal acetylcholine receptor; alpha3/beta4 (Rattus norvegicus, UniProt P04757+P12392). Description: Antagonist activity at rat alpha3beta4 nAChR expressed in HEK293 cells by FMP assay. The class given is functional, cell-based, Homo sapiens.
Neuronal acetylcholine receptor; alpha3/beta4, sequence (P04757 whole entry): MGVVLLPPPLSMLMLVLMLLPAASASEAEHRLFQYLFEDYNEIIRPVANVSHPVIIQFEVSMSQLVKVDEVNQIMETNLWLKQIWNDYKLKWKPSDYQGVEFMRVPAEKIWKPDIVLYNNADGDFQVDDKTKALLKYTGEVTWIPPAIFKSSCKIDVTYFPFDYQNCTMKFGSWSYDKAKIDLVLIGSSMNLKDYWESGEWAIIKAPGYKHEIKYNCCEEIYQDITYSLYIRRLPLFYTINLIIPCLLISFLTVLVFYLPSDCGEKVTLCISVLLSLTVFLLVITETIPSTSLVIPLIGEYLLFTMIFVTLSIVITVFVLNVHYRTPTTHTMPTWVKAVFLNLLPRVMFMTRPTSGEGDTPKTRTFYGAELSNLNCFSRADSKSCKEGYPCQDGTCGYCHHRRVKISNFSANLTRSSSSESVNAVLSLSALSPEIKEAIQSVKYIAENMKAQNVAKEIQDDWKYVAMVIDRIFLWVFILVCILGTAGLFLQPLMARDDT
Neuronal acetylcholine receptor; alpha3/beta4, sequence (P12392 whole entry): as the sequence (P12392 whole entry) above
Experiment [6] in a line: Displacement of [3H]methyllycaconitine from chimeric alpha-7nAChR N107A mutant/5HT3A receptor in tsA201 cells. The class given is cell-based, Homo sapiens. The procedure, abridged: as §1
Experiment [7] is described as follows: Displacement of [3H]methyllycaconitine from chimeric alpha7nAChR K145A mutant/5HT3A receptor in tsA201 cells. The class given is cell-based, Homo sapiens. Summed up: as §1
The nature of experiment [8]: Displacement of [3H]methyllycaconitine from chimeric alpha-7nAChR S148A mutant /5HT3A receptor in tsA201 cells. The class given is cell-based, Homo sapiens. The procedure, abridged:
as §1

Experiment [9] concerns tsA201. The experiment can be described thus: Displacement of [3H]methyllycaconitine from chimeric alpha-7nAChR Y188A mutant/5-HT3A receptor in tsA201 cells. The class given is cell-based. To be noted: Homo sapiens. Summed up:
as §1

Experiment [10] is described as follows: Displacement of [3H]methyllycaconitine from chimeric alpha7nAChR Y195A mutant/5HT3A receptor in tsA201 cells. The class given is cell-based, Homo sapiens. The procedure, abridged: as §1

Calls of active or inactive are those of the source. The rule behind the calls is not given here. A value given as a limit tells only on which side of the number the result lay.

Neuronal acetylcholine receptor subunit alpha-7, sequence (P36544 whole entry): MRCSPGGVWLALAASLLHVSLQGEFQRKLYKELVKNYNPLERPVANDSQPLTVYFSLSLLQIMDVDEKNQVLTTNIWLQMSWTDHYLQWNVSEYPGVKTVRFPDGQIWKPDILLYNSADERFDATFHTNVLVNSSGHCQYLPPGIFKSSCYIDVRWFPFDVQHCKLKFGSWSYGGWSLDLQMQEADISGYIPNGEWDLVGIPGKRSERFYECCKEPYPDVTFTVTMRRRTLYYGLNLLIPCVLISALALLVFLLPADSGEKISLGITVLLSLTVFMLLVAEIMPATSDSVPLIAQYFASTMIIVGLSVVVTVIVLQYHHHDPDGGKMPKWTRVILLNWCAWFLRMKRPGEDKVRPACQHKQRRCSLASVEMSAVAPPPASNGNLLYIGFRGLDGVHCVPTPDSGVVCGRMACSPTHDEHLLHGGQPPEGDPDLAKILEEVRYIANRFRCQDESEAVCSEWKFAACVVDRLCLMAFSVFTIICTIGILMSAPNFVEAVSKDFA

On to `O=[N+]([O-])c1ccc(C[N+]23CC[C@@H]4[C@@H]5[C@@H]6[C@@H](OCC=C(C2)[C@@H]6C[C@@H]43)N2c3ccccc3[C@@]34CC[N+]6(Cc7ccc([N+](=O)[O-])cc7)CC7=CCO[C@H]([C@@H]([C@H]23)[C@H]7C[C@@H]46)N5c2ccccc2)cc1.[Br-].[Br-]` (stereo partly drawn), for which the result with tsA201 [1] and in the experiment with tsA201 [9] was inactive. For the same compound, the IC50 in experiment [2] (read-out: IC50) is 1200 nM; in [2] (read-out: pIC50 (converted)) it was 1170 nM; in experiment [5] (read-out: IC50) it was over 100000 nM. Further, the Ki is over 100000 nM in experiment [3]; 22 nM in experiment [4] (read-out: Ki); 20 nM in experiment [4] (read-out: pKi (converted)); 17 nM in [6]; 28 nM in experiment [7]; 160 nM in [8]. In [10], this compound showed a Ki of 740 nM. Further, the pKi in experiment [3] (hek293) is given as under 4; in [6], 7.76; in experiment [7], 7.56; in experiment [8] it was 6.8; in experiment [10], 6.13. Besides, in experiment [5] (hek293), the pIC50 is given as under 4.
